Measured values: ChEMBL document CHEMBL2062453, “Lead optimization through VLAK protocol: new annelated pyrrolo-pyrimidine derivatives as antitumor agents” (2012)

Legend:
Type in all cases: functional
HL-60(TB) = test: Cytotoxicity against human HL-60(TB) cells assessed as cell growth at 10 uM after 48 hrs by SRB assay relative to control; settings: HL-60, 48 h, read-out: Activity
MOLT-4 = test: Cytotoxicity against human MOLT4 cells assessed as cell growth at 10 uM after 48 hrs by SRB assay relative to control; settings: MOLT-4, 48 h, read-out: Activity
RPMI-8226 = test: Cytotoxicity against human RPMI8226 cells assessed as cell growth at 10 uM after 48 hrs by SRB assay relative to control; settings: RPMI-8226, 48 h, read-out: Activity
HOP-62 = test: Cytotoxicity against human HOP62 cells assessed as cell growth at 10 uM after 48 hrs by SRB assay relative to control; settings: HOP-62, 48 h, read-out: Activity
Summary of the method: (§1)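 NCI primary screen of about 60 human tumour lines. Cells inoculated and preincubated, then a single test concentration added and cultures incubated 48 h. Result given as percent growth (G%) of treated versus untreated control cells.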

NCI-H322M = test: Cytotoxicity against human NCI-H322M cells assessed as cell growth at 10 uM after 48 hrs by SRB assay relative to control; settings: read-out: Activity
NCI-H522 = test: Cytotoxicity against human NCI-H522 cells assessed as cell growth at 10 uM after 48 hrs by SRB assay relative to control; settings: NCI-H522, 48 h, read-out: Activity
HCC 2998 = test: Cytotoxicity against human HCC2998 cells assessed as cell growth at 10 uM after 48 hrs by SRB assay relative to control; settings: HCC 2998, 48 h, read-out: Activity; summary of the method: as §1
HCT-116 = test: Cytotoxicity against human HCT116 cells assessed as cell growth at 10 uM after 48 hrs by SRB assay relative to control; settings: HCT-116, 48 h, read-out: Activity; summary of the method: as §1
HT-29 = test: Cytotoxicity against human HT-29 cells assessed as cell growth at 10 uM after 48 hrs by SRB assay relative to control; settings: HT-29, 48 h, read-out: Activity; summary of the method: as §1
SW-620 = test: Cytotoxicity against human SW620 cells assessed as cell growth at 10 uM after 48 hrs by SRB assay relative to control; settings: SW-620, 48 h, read-out: Activity
Summary of the method: (§2)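 NCI single-dose primary screen across about 60 human tumour lines. Each line was inoculated and preincubated on microtiter plates, then exposed to one concentration of agent for 48 h. Growth is reported as percent growth (G%) of treated cells versus untreated control cells.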

SF-268 = test: Cytotoxicity against human SF268 cells assessed as cell growth at 10 uM after 48 hrs by SRB assay relative to control; settings: SF-268, 48 h, read-out: Activity
SNB-19 = test: Cytotoxicity against human SNB19 cells assessed as cell growth at 10 uM after 48 hrs by SRB assay relative to control; settings: SNB-19, 48 h, read-out: Activity
MDA-MB-435 = test: Cytotoxicity against human MDA-MB-435 cells assessed as cell growth at 10 uM after 48 hrs by SRB assay relative to control; settings: MDA-MB-435, 48 h, read-out: Activity
SK-MEL-2 = test: Cytotoxicity against human SK-MEL-2 cells assessed as cell growth at 10 uM after 48 hrs by SRB assay relative to control; settings: SK-MEL-2, 48 h, read-out: Activity
SK-MEL-28 = test: Cytotoxicity against human SK-MEL-28 cells assessed as cell growth at 10 uM after 48 hrs by SRB assay relative to control; settings: SK-MEL-28, 48 h, read-out: Activity
UACC-62 = test: Cytotoxicity against human UACC62 cells assessed as cell growth at 10 uM after 48 hrs by SRB assay relative to control; settings: UACC-62, 48 h, read-out: Activity; summary of the method: as §2
OVCAR-3 = test: Cytotoxicity against human OVCAR3 cells assessed as cell growth at 10 uM after 48 hrs by SRB assay relative to control; settings: OVCAR-3, 48 h, read-out: Activity
OVCAR-8 = test: Cytotoxicity against human OVCAR8 cells assessed as cell growth at 10 uM after 48 hrs by SRB assay relative to control; settings: OVCAR-8, 48 h, read-out: Activity
SK-OV-3 = test: Cytotoxicity against human SKOV3 cells assessed as cell growth at 10 uM after 48 hrs by SRB assay relative to control; settings: SK-OV-3, 48 h, read-out: Activity
A498 = test: Cytotoxicity against human A498 cells assessed as cell growth at 10 uM after 48 hrs by SRB assay relative to control; settings: A498, 48 h, read-out: Activity; summary of the method: as §1
CAKI-1 = test: Cytotoxicity against human Caki1 cells assessed as cell growth at 10 uM after 48 hrs by SRB assay relative to control; settings: CAKI-1, 48 h, read-out: Activity; summary of the method: as §1
SN12C = test: Cytotoxicity against human SN12C cells assessed as cell growth at 10 uM after 48 hrs by SRB assay relative to control; settings: read-out: Activity
TK-10 = test: Cytotoxicity against human TK10 cells assessed as cell growth at 10 uM after 48 hrs by SRB assay relative to control; settings: TK-10, 48 h, read-out: Activity; summary of the method: as §2
MDA-MB-231 = test: Cytotoxicity against human MDA-MB-231 cells assessed as cell growth at 10 uM after 48 hrs by SRB assay relative to control; settings: MDA-MB-231, 48 h, read-out: Activity; summary of the method: as §1
Hs-578T = test: Cytotoxicity against human Hs578T cells assessed as cell growth at 10 uM after 48 hrs by SRB assay relative to control; settings: read-out: Activity; summary of the method: as §1
BT-549 = test: Cytotoxicity against human BT549 cells assessed as cell growth at 10 uM after 48 hrs by SRB assay relative to control; settings: BT-549, 48 h, read-out: Activity; summary of the method: as §1

Compound	growth at 10 µM (HL-60(TB)) [%]	growth at 10 µM (MOLT-4) [%]	growth at 10 µM (RPMI-8226) [%]	growth at 10 µM (HOP-62) [%]	growth at 10 µM (NCI-H322M) [%]	growth at 10 µM (NCI-H522) [%]	growth at 10 µM (HCC 2998) [%]	growth at 10 µM (HCT-116) [%]	growth at 10 µM (HT-29) [%]	growth at 10 µM (SW-620) [%]	growth at 10 µM (SF-268) [%]	growth at 10 µM (SNB-19) [%]	growth at 10 µM (MDA-MB-435) [%]	growth at 10 µM (SK-MEL-2) [%]	growth at 10 µM (SK-MEL-28) [%]	growth at 10 µM (UACC-62) [%]	growth at 10 µM (OVCAR-3) [%]	growth at 10 µM (OVCAR-8) [%]	growth at 10 µM (SK-OV-3) [%]	growth at 10 µM (A498) [%]	other results
COC(=O)C(Cc1cnc[nH]1)NC(=O)CCCn1c(C)c(C)c2c1N=C(SC)N1CC(=O)N=C21 (configuration not stated)	92	98	100	103	105	90	103	100	96	98	106	94	102	105	113	109	121	103	125	101	growth at 10 µM (CAKI-1): 102%; growth at 10 µM (SN12C): 107%; growth at 10 µM (TK-10): 111%; growth at 10 µM (MDA-MB-231): 112%; growth at 10 µM (Hs-578T): 107%; growth at 10 µM (BT-549): 107%
CCOC(=O)CCCn1c2c(c(C)c1-c1ccccc1)C1=NC(=O)CN1C(SC)=N2	90	77	81	111	108	92	127	112	103	110	105	106	111	114	100	95	110	99	123	118	growth at 10 µM (CAKI-1): 100%; growth at 10 µM (SN12C): 127%; growth at 10 µM (TK-10): 123%; growth at 10 µM (MDA-MB-231): 130%; growth at 10 µM (Hs-578T): 112%; growth at 10 µM (BT-549): 107%
